ChEMBL document CHEMBL1944543, “A facile 'click' approach to novel 15β-triazolyl-5α-androstane derivatives, and an evaluation of their antiproliferative activities in vitro” (Bioorg Med Chem, 2012)
Activity calls are given as the source filed them. The calls are words filed in the database; no cut-off is given here.

Experiments:
[1] = tested on: HeLa; assay: Antiproliferative activity against human HeLa cells after 72 hrs by MTT assay; format: functional, cell-based
How it was run: (§1)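 HeLa, MCF-7 and A431 cells were kept in minimal essential medium with 10% fetal bovine serum, 1% non-essential amino acids and antibiotic-antimycotic, at 37 °C in humidified 5% CO₂. Cells were seeded at 5000 cells/well, left overnight, then given compound-containing medium. Read-out was MTT colorimetric, with cisplatin as positive control. IC₅₀ came from fitted sigmoidal dose–response curves.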

[2] = tested on: MCF7; assay: Antiproliferative activity against human MCF7 cells after 72 hrs by MTT assay; format: functional, cell-based; details: MCF7, 72 h; how it was run: as §1
[3] = tested on: A-431; assay: Antiproliferative activity against human A431 cells after 72 hrs by MTT assay; format: functional, cell-based; details: A-431, 72 h; how it was run: as §1
[4] = tested on: HeLa; assay: Cell cycle arrest in human HeLa cells assessed as accumulation at G2/M phase after 24 hrs by flow cytometry; format: functional, cell-based
How it was run: (§2)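 HeLa cells were treated at […] for 24 or 48 h. Then 200,000 cells per condition were trypsinized, PBS-washed, fixed in cold 70% ethanol for 30 min on ice, washed twice and PI-stained for DNA. 20,000 events were recorded and subG1, G1, S and G2/M percentages computed, with subG1 taken as apoptotic. Values are means of three determinations, tested against control.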

[5] = tested on: HeLa; assay: Cell cycle arrest in human HeLa cells assessed as accumulation at Sub-G1 phase at 3 to 10 uM after 24 hrs by flow cytometry analysis; format: functional, cell-based; how it was run: as §2
[6] = tested on: HeLa; assay: Cell cycle arrest in human HeLa cells at 3 to 10 uM after 48 hrs by flow cytometry analysis; format: functional, cell-based; how it was run: as §2
[7] = tested on: HeLa; assay: Induction of apoptosis in human HeLa cells assessed as nuclear condensation after 24 hrs by Hoechst 33258 staining based fluorescence microscopy; format: functional, cell-based
How it was run: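 Near-confluent HeLa cells were seeded at 5000 cells/well and exposed for 24 h to vehicle or compound at […]. Hoechst 33258 and PI were added at final 5 and 2 µg/mL, then incubated 1 h at 37 °C.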

[8] = tested on: HeLa; assay: Cellular uptake in human HeLa cells after 24 hrs by fluorescence microscopy; format: ADME, cell-based
[9] = tested on: HeLa; assay: Cell cycle arrest in human HeLa cells assessed as accumulation at S phase at 3 to 10 uM after 24 hrs by flow cytometry analysis; format: functional, cell-based; how it was run: as §2
[10] = tested on: HeLa; assay: Cell cycle arrest in human HeLa cells assessed as accumulation at G2/M phase at 3 to 10 uM after 24 hrs by flow cytometry; format: functional, cell-based; how it was run: as §2

Compound	IC50 [1] [µM]	IC50 [2] [µM]	IC50 [3] [µM]	Activity [4]	Activity [5]	Activity [6]	Activity [7]	Drug uptake [8]	Activity [9]	Activity [10]
CC(=O)O[C@H]1CC[C@@]2(C)[C@@H](CC[C@H]3[C@@H]4[C@H](n5cc(-c6ccccc6)nn5)CC(=O)[C@@]4(C)CC[C@@H]32)C1	9.16	1.69	9.69	Dose-dependent effect	Active	Active	Dose-dependent effect	Dose-dependent effect	–	–
COc1ccc2c(c1)CC[C@H]1[C@@H]3[C@H](n4cc(-c5ccccc5)nn4)C[C@H](O)[C@@]3(C)CC[C@H]21	> 30	> 30	1.7	–	–	–	–	–	–	–
CC(=O)O[C@H]1CC[C@@]2(C)[C@@H](CC[C@H]3[C@@H]4[C@H](n5cc(-c6ccc(C)cc6)nn5)C[C@H](O)[C@@]4(C)CC[C@@H]32)C1	9.4	10.3	22.4	Dose-dependent effect	Active	Active	Dose-dependent effect	Dose-dependent effect	–	–
CCCc1ccc(-c2cn([C@@H]3C[C@H](O)[C@@]4(C)CC[C@H]5[C@@H](CC[C@H]6C[C@@H](OC(C)=O)CC[C@@]65C)[C@H]34)nn2)cc1	6.52	> 30	> 30	–	Active	Active	Dose-dependent effect	Dose-dependent effect	Active	inactive
COc1ccc2c(c1)CC[C@H]1[C@@H]3[C@H](n4cc(-c5ccccc5)nn4)CC(=O)[C@@]3(C)CC[C@H]21	14.9	11.3	4.77	–	–	–	–	–	–	–
CC(=O)O[C@H]1CC[C@@]2(C)[C@@H](CC[C@H]3[C@@H]4[C@H](n5cc(-c6ccc(C)cc6)nn5)CC(=O)[C@@]4(C)CC[C@@H]32)C1	10.3	2.68	10.7	Dose-dependent effect	–	–	Dose-dependent effect	Dose-dependent effect	–	–
CCCc1ccc(-c2cn([C@@H]3CC(=O)[C@@]4(C)CC[C@H]5[C@@H](CC[C@H]6C[C@@H](OC(C)=O)CC[C@@]65C)[C@H]34)nn2)cc1	15	8.4	> 30	–	–	–	–	–	–	–
CC(=O)O[C@H]1CC[C@@]2(C)[C@@H](CC[C@H]3[C@@H]4[C@H](n5cc(-c6ccc(F)cc6)nn5)CC(=O)[C@@]4(C)CC[C@@H]32)C1	11	3.39	16	–	–	–	–	–	–	–
CC(=O)O[C@H]1CC[C@@]2(C)[C@@H](CC[C@H]3[C@@H]4[C@H](n5cc(-c6ccccc6)nn5)C[C@H](O)[C@@]4(C)CC[C@@H]32)C1	7.7	19.2	20.7	Dose-dependent effect	Active	Active	Dose-dependent effect	Dose-dependent effect	–	–
CC(=O)O[C@H]1CC[C@@]2(C)[C@@H](CC[C@H]3[C@@H]4[C@H](n5cc(-c6ccc(F)cc6)nn5)C[C@H](O)[C@@]4(C)CC[C@@H]32)C1	> 30	> 30	> 30	–	–	–	–	–	–	–
